According to ChEMBL document CHEMBL2010720, “Synthesis and evaluation of ursolic acid derivatives as potent cytotoxic agents” (Bioorg Med Chem Lett, 2012):

Key:
[1] = test system: AGS; experiment: Cytotoxicity against human AGS cells after 48 hrs by MTT assay; format: functional, cell-based
Procedure, shortened: (§1)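 Cells seeded at 1×10^4 per well and treated 24 h later for 48 h at 10, 20, 40, 60, 80 and 100 µM, each in six wells. Compounds came from 20 mM DMSO stocks diluted in medium; the vehicle control matched the DMSO of the top dose. MTT was added for 4 h, formazan dissolved in DMSO and read at 570 nm. IC50 was taken as the concentration giving 50% growth inhibition.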

[2] = test system: HepG2; experiment: Cytotoxicity against human HepG2 cells after 48 hrs by MTT assay; format: functional, cell-based; details: HepG2, 48 h; procedure, shortened: as §1
[3] = test system: HT-29; experiment: Cytotoxicity against human HT-29 cells after 48 hrs by MTT assay; format: functional, cell-based; details: HT-29, 48 h; procedure, shortened: as §1
[4] = test system: PC-3; experiment: Cytotoxicity against human PC3 cells after 48 hrs by MTT assay; format: functional, cell-based; details: PC-3, 48 h; procedure, shortened: as §1
[5] = test system: AGS; experiment: Cell cycle arrest in human AGS cells assessed as accumulation at G2/M phase cells at 10 uM after 48 hrs by flow cytometry (reference value: 35.37 +/- 3.73%); format: functional
[6] = test system: AGS; experiment: Cell cycle arrest in human AGS cells assessed as accumulation at sub-G0/G1 phase cells at 10 uM after 48 hrs by flow cytometry (reference value: 1.56 +/- 0.20%); format: functional
[7] = test system: AGS; experiment: Cell cycle arrest in human AGS cells assessed as accumulation at G0/G1 phase cells at 10 uM after 48 hrs by flow cytometry (reference value: 28.07 +/- 3.52%); format: functional
[8] = test system: AGS; experiment: Cell cycle arrest in human AGS cells assessed as accumulation at S phase cells at 10 uM after 48 hrs by flow cytometry (reference value: 36.56 +/- 0.36%); format: functional
[9] = test system: AGS; experiment: Induction of apoptosis in human AGS cells assessed as viable cells at 5 uM after 24 hrs by annexin-V/PI staining-based flow cytometric analysis (reference value: 95.5%); format: functional; details: read-out: Activity
[10] = test system: AGS; experiment: Induction of apoptosis in human AGS cells assessed as early apoptotic cells at 5 uM after 24 hrs by annexin-V/PI staining-based flow cytometric analysis (reference value: 1.9%); format: functional
[11] = test system: AGS; experiment: Induction of apoptosis in human AGS cells assessed as late apoptotic cells at 5 uM after 24 hrs by annexin-V/PI staining-based flow cytometric analysis (reference value: 2.5%); format: functional
[12] = test system: AGS; experiment: Induction of apoptosis in human AGS cells assessed as viable cells at 10 uM after 24 hrs by annexin-V/PI staining-based flow cytometric analysis (reference value: 95.5%); format: functional; details: read-out: Activity
[13] = test system: AGS; experiment: Induction of apoptosis in human AGS cells assessed as early apoptotic cells at 10 uM after 24 hrs by annexin-V/PI staining-based flow cytometric analysis (reference value: 1.9%); format: functional
[14] = test system: AGS; experiment: Induction of apoptosis in human AGS cells assessed as late apoptotic cells at 10 uM after 24 hrs by annexin-V/PI staining-based flow cytometric analysis (reference value: 2.5%); format: functional
[15] = test system: AGS; experiment: Induction of apoptosis in human AGS cells assessed as viable cells at 20 uM after 24 hrs by annexin-V/PI staining-based flow cytometric analysis (reference value: 95.5%); format: functional; details: read-out: Activity
[16] = test system: AGS; experiment: Induction of apoptosis in human AGS cells assessed as early apoptotic cells at 20 uM after 24 hrs by annexin-V/PI staining-based flow cytometric analysis (reference value: 1.9%); format: functional
[17] = test system: AGS; experiment: Induction of apoptosis in human AGS cells assessed as late apoptotic cells at 20 uM after 24 hrs by annexin-V/PI staining-based flow cytometric analysis (reference value: 2.5%); format: functional
[18] = test system: AGS; experiment: Induction of apoptosis in human AGS cells assessed as necrotic cells at 5 uM after 24 hrs by annexin-V/PI staining-based flow cytometric analysis (reference value: 0.1%); format: functional
[19] = test system: AGS; experiment: Induction of apoptosis in human AGS cells assessed as necrotic cells at 10 uM after 24 hrs by annexin-V/PI staining-based flow cytometric analysis (reference value: 0.1%); format: functional
[20] = test system: AGS; experiment: Induction of apoptosis in human AGS cells assessed as necrotic cells at 20 uM after 24 hrs by annexin-V/PI staining-based flow cytometric analysis (reference value: 0.1%); format: functional
[21] = test system: AGS; experiment: Cell cycle arrest in human AGS cells assessed as accumulation at sub-G0/G1 phase at 20.6 uM after 48 hrs by flow cytometry (reference value: 1.56 +/- 0.20%); format: functional
[22] = test system: AGS; experiment: Cell cycle arrest in human AGS cells assessed as accumulation at G0/G1 phase cells at 20.6 uM after 48 hrs by flow cytometry (reference value: 28.07 +/- 3.52%); format: functional
[23] = test system: AGS; experiment: Cell cycle arrest in human AGS cells assessed as accumulation at S phase cells at 20.6 uM after 48 hrs by flow cytometry (reference value: 36.56 +/- 0.36%); format: functional
[24] = test system: AGS; experiment: Cell cycle arrest in human AGS cells assessed as accumulation at G2/M phase cells at 20.6 uM after 48 hrs by flow cytometry (reference value: 35.37 +/- 3.73%); format: functional

Row | SMILES | IC50 [1] | IC50 [2] | IC50 [3] | IC50 [4] | Activity [5] | Activity [6] | Activity [7] | Activity [8] | other results
1 | C[C@H]1[C@H](C)CC[C@]2(C(=O)NC(CC(=O)O)C(=O)O)CC[C@]3(C)C(=CC[C@@H]4[C@@]5(C)CC[C@H](O)C(C)(C)[C@@H]5CC[C@]43C)[C@H]12 (stereo not given in full) | > 100 µM | > 100 µM | > 100 µM | > 100 µM |  |  |  |  | 
2 | C[C@H]1[C@H](C)CC[C@]2(C(=O)NC(CCC(=O)O)C(=O)O)CC[C@]3(C)C(=CC[C@@H]4[C@@]5(C)CC[C@H](O)C(C)(C)[C@@H]5CC[C@]43C)[C@H]12 (stereo not given in full) | > 100 µM | > 100 µM | > 100 µM | > 100 µM |  |  |  |  | 
3 | CC(=O)O[C@H]1CC[C@]2(C)[C@H]3CC=C4[C@@H]5[C@@H](C)[C@H](C)CC[C@]5(C(=O)NCCN)CC[C@@]4(C)[C@]3(C)CC[C@H]2C1(C)C | < 10 µM | 12.4 µM | < 10 µM | < 10 µM | 46.72% | 88.3% | 51.86% | 1.42% | 
4 | C[C@H]1[C@H](C)CC[C@]2(C(=O)NCCN)CC[C@]3(C)C(=CC[C@@H]4[C@@]5(C)CC[C@H](O)C(C)(C)[C@@H]5CC[C@]43C)[C@H]12 | 11.4 µM | 21.3 µM | 14.3 µM | < 10 µM | 2.51% | 92.64% | 30.83% | 66.66% | viability at 5 µM [9]: 84.7%; Activity [10]: 8.9%; Activity [11]: 6.1%; viability at 10 µM [12]: 59.9%; Activity [13]: 27.7%; Activity [14]: 11.8%; viability at 20 µM [15]: 13.7%; Activity [16]: 68.6%; Activity [17]: 17.2%; Activity [18]: 0.2%; Activity [19]: 0.7%; Activity [20]: 0.5%
5 | CC(=O)O[C@H]1CC[C@]2(C)[C@H]3CC=C4[C@@H]5[C@@H](C)[C@H](C)CC[C@]5(C(=O)NCCNC(=O)CN)CC[C@@]4(C)[C@]3(C)CC[C@H]2C1(C)C | < 10 µM | 15.5 µM | 20.2 µM | 14.3 µM | 37.66% | 75.45% | 36.97% | 25.37% | 
6 | CSCC[C@H](N)C(=O)NCCNC(=O)[C@]12CC[C@@H](C)[C@H](C)[C@H]1C1=CC[C@@H]3[C@@]4(C)CC[C@H](OC(C)=O)C(C)(C)[C@@H]4CC[C@@]3(C)[C@]1(C)CC2 | < 10 µM | < 10 µM | < 10 µM | < 10 µM | 45.03% | 82.38% | 54.97% | 0% | 
7 | CC(=O)O[C@H]1CC[C@]2(C)[C@H]3CC=C4[C@@H]5[C@@H](C)[C@H](C)CC[C@]5(C(=O)NCCNC(=O)[C@@H](N)Cc5ccccc5)CC[C@@]4(C)[C@]3(C)CC[C@H]2C1(C)C | < 10 µM | < 10 µM | < 10 µM | < 10 µM | 35.31% | 87.64% | 63.49% | 2.06% | 
8 | C[C@H]1[C@H](C)CC[C@]2(C(=O)NCCNC(=O)CN)CC[C@]3(C)C(=CC[C@@H]4[C@@]5(C)CC[C@H](O)C(C)(C)[C@@H]5CC[C@]43C)[C@H]12 | 10.2 µM |  |  | 19.6 µM | 71.45% | 44.69% | 17.72% | 11.23% | 
9 | CSCC[C@H](N)C(=O)NCCNC(=O)[C@]12CC[C@@H](C)[C@H](C)[C@H]1C1=CC[C@@H]3[C@@]4(C)CC[C@H](O)C(C)(C)[C@@H]4CC[C@@]3(C)[C@]1(C)CC2 | < 10 µM | 16 µM |  | < 10 µM | 68.65% | 50.03% | 12.9% | 18.46% | 
10 | C[C@H]1[C@H](C)CC[C@]2(C(=O)NCCNC(=O)[C@@H](N)Cc3ccccc3)CC[C@]3(C)C(=CC[C@@H]4[C@@]5(C)CC[C@H](O)C(C)(C)[C@@H]5CC[C@]43C)[C@H]12 | < 10 µM |  |  | < 10 µM | 45.59% | 47.73% | 42.62% | 11.79% | 
11 | CC(=O)O[C@H]1C(=O)[C@@]2(C)[C@H]([C@H](OC(=O)c3ccccc3)[C@]3(O)C[C@H](OC(=O)[C@H](O)[C@@H](NC(=O)c4ccccc4)c4ccccc4)C(C)=C1C3(C)C)[C@]1(OC(C)=O)CO[C@@H]1C[C@@H]2O [PACLITAXEL] | < 10 µM | 30.7 µM | < 10 µM | 57.2 µM | 86.18% | 70.41% | 5.92% | 7.9% | 
12 | C[C@H]1[C@H](C)CC[C@]2(C(=O)O)CC[C@]3(C)C(=CC[C@@H]4[C@@]5(C)CC[C@H](O)C(C)(C)[C@@H]5CC[C@]43C)[C@H]12 [URSOLIC ACID] | 20.6 µM | 53.4 µM | 25.3 µM | 22.3 µM |  |  |  |  | Activity [21]: 86.53%; Activity [22]: 33.2%; Activity [23]: 14.64%; Activity [24]: 52.16%
